Measurements as given in ChEMBL document CHEMBL1129519, “Optimal recognition of neutral endopeptidase and angiotensin-converting enzyme active sites by mercaptoacyldipeptides as a means to design potent dual inhibitors” (J Med Chem, 1996).

Columns and labels:
[1] = target: T1, Angiotensin-converting enzyme (Rattus norvegicus, UniProt P47820); assay: Inhibitory activity against angiotensin I converting enzyme
T1 sequence (P47820 whole entry): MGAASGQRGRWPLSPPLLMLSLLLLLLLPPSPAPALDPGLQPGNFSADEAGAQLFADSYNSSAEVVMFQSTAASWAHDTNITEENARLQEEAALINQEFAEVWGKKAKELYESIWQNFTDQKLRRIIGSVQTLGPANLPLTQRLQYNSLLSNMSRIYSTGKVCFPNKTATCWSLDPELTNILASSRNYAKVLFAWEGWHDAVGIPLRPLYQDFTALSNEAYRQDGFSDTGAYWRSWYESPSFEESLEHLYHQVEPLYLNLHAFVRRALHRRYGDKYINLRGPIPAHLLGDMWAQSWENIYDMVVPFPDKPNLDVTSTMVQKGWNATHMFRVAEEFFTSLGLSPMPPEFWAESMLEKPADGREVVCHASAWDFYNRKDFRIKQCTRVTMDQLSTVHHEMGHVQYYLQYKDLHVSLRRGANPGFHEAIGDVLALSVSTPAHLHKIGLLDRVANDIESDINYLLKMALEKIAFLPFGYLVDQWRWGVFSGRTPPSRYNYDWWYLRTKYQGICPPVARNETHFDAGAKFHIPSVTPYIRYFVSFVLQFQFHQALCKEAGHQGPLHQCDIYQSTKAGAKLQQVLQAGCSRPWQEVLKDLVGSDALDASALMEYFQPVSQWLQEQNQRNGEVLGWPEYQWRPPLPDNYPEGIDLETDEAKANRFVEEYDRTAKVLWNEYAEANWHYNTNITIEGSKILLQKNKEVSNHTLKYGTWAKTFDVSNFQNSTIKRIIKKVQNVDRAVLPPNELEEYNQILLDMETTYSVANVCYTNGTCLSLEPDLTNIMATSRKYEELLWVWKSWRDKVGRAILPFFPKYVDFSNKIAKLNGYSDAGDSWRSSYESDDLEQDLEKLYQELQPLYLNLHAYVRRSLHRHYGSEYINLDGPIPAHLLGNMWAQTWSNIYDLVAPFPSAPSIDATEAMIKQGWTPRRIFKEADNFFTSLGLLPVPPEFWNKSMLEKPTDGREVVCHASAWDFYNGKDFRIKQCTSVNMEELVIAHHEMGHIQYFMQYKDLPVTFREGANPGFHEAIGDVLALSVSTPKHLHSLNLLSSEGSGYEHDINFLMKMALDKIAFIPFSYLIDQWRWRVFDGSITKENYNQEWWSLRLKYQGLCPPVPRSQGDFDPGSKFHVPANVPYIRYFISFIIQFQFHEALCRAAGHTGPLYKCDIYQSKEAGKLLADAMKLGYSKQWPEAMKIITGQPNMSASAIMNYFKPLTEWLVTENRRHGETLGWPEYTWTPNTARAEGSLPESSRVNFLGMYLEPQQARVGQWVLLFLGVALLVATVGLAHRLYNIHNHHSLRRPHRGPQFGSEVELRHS
Method in brief: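 Rat testis enzyme purified to homogeneity, 0.02 pmol/100 µL final, preincubated 15 min at 37 °C with varied inhibitor levels in 50 mM Tris-HCl pH 8.0. N-Cbz-Phe-His-Leu then added to 0.05 mM final and run 15 min. Stopped with 2 M NaOH, His-Leu measured fluorimetrically (ex 365, em 495 nm) against a His-Leu calibration curve. IC50 as mean ± SEM of three independent determinations, each in triplicate.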

Neprilysin = target: T2, Neprilysin (Oryctolagus cuniculus, UniProt P08049); assay: Inhibitory activity was tested against neutral endopeptidase
T2 sequence (P08049 whole entry): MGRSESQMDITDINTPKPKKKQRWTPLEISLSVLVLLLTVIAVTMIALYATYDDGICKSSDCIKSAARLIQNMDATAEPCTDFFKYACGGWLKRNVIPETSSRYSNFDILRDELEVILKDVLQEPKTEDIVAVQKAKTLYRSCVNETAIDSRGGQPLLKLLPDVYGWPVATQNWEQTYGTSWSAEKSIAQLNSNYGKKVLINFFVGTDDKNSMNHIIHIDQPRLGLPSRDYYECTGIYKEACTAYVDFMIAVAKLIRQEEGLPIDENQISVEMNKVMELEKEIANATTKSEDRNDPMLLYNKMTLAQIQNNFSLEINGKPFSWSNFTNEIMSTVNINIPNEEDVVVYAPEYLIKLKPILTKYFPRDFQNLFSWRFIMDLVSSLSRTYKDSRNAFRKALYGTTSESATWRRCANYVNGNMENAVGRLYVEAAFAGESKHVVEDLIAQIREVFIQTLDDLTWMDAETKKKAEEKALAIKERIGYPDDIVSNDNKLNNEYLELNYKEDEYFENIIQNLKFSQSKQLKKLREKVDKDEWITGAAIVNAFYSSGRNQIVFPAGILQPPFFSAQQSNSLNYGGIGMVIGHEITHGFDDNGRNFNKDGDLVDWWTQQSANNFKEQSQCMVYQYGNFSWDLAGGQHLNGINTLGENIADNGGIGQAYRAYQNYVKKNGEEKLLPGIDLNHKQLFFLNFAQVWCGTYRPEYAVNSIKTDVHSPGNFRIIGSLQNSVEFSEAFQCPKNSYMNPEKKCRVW
Method in brief: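 Rabbit kidney enzyme purified to homogeneity, 1 pmol/100 µL final, preincubated 15 min at 25 °C with or without rising inhibitor concentrations in 50 mM Tris-HCl pH 7.4. [3H]Tyr-D-Ala2-Leu-enkephalin then added to 20 nM final and run 30 min. Stopped with 0.5 M HCl, tritiated metabolites separated on polystyrene beads. IC50 as mean ± SEM of three independent determinations, each in triplicate.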

Compound | IC50 [1] [nM] | IC50 (Neprilysin) [nM]
C=C(C)[C@@H]1CC[C@]2(C(=O)N[C@H](C(=O)O)[C@@H](C)CC)CC[C@]3(C)[C@H](CC[C@@H]4[C@@]5(C)CC[C@H](O)C(C)(C)[C@@H]5CC[C@]43C)[C@@H]12 | 6.3 | 5.5
CC[C@@H](C)[C@H](S)C(=O)N[C@H](C(=O)N[C@@H](Cc1ccc(O)cc1)C(=O)O)C(C)c1ccccc1 (stereo not given in full) | 33 | 32
CC[C@H](C)[C@H](S)C(=O)N[C@H](C(=O)N[C@@H](Cc1ccc(O)cc1)C(=O)O)C(C)C | 1.9 | 5.3
CC[C@H](C)[C@H](NC(=O)[C@@H](S)C(C)C)C(=O)N1C(C(=O)O)CC2CCCCC21 (stereo not given in full) | 28 | 175
CC[C@H](C)[C@H](NC(=O)[C@@H](S)c1ccccc1)C(=O)N[C@@H](Cc1ccc(O)cc1)C(=O)O | 3.5 | 4.5
CC[C@H](C)[C@H](S)C(=O)N[C@@H](Cc1ccccc1)C(=O)N[C@@H](Cc1ccc(O)cc1)C(=O)O | 10 | 3.5
CC(C)C[C@H](NC(=O)[C@@H](S)Cc1ccccc1)C(=O)N[C@@H](Cc1ccc(O)cc1)C(=O)O | 3 | 2.2
CC(C)(NC(=O)[C@@H](S)CCc1ccccc1)C(=O)N1CCCC1C(=O)O (stereo not given in full) | 1.6 | 46
O=C(O)[C@H](Cc1ccccc1)NC(=O)[C@@H](S)Cc1ccccc1 | 44 | 23
CC(C)[C@H](NC(=O)[C@@H](S)Cc1ccccc1)C(=O)N1CCCC1C(=O)O (stereo not given in full) | 0.85 | 24
CC[C@H](C)[C@H](NC(=O)[C@@H](S)Cc1ccccc1)C(=O)N[C@@H](Cc1ccc(O)cc1)C(=O)O | 2.5 | 3
O=C(O)[C@H](Cc1ccc(O)cc1)NC(=O)[C@H](Cc1ccccc1)NC(=O)[C@@H](S)CCc1ccccc1 | 1.5 | 20
C[C@H](NC(=O)[C@@H](S)Cc1ccccc1)C(=O)N1CCCC1 | 150 | 22
C[C@H](NC(=O)[C@@H](S)Cc1ccccc1)C(=O)O | 40 | 4
CC[C@@H](C)[C@H](NC(=O)[C@@H](S)c1ccccc1)C(=O)N1CCCC1C(=O)O (stereo not given in full) | 28 | 130
CC[C@@H](C)[C@H](NC(=O)[C@@H](S)Cc1ccccc1)C(=O)N1CCCC1C(=O)O (stereo not given in full) | 1.7 | 24
C[C@H](NC(=O)[C@@H](S)Cc1ccccc1)C(=O)N1C(C(=O)O)CC2CCCCC21 (stereo not given in full) | 0.4 | 5.3
O=C(O)[C@H](Cc1c[nH]c2ccccc12)NC(=O)[C@H](Cc1ccccc1)NC(=O)[C@@H](S)Cc1ccccc1 | 7.9 | 50
CC(C)[C@H](NC(=O)[C@@H](S)Cc1ccccc1)C(=O)N[C@@H](Cc1ccc(O)cc1)C(=O)O | 4 | 3.6
C[C@H](NC(=O)[C@H](Cc1ccccc1)NC(=O)[C@@H](S)Cc1ccccc1)C(=O)O | 7.1 | 2.3

Compound | IC50 [1] [nM] | IC50 (Neprilysin) [nM]
CC[C@H](C)[C@H](S)C(=O)N[C@H](C(=O)N1CCC[C@H]1C(=O)O)C(C)C | 0.58 | 190
C[C@H](NC(=O)[C@H](Cc1ccccc1)NC(=O)CS)C(=O)O | 220 | 14
O=C(O)[C@H](Cc1cccc2ccccc12)NC(=O)[C@H](Cc1ccccc1)NC(=O)[C@@H](S)Cc1ccccc1 | 50 | 120
CC[C@@H](C)[C@H](NC(=O)[C@@H](S)C(C)C)C(=O)N[C@@H](Cc1ccc(O)cc1)C(=O)O | 0.26 | 1.4
CC[C@@H](C)[C@H](NC(=O)[C@@H](S)C(C)OCc1ccccc1)C(=O)N[C@@H](Cc1ccc(O)cc1)C(=O)O (stereo not given in full) | 7.1 | 4.1
CC[C@H](C)[C@H](S)C(=O)N[C@@H](C)C(=O)N1c2ccccc2CC1C(=O)O (stereo not given in full) | 3.3 | 180
O=C(O)[C@H](CSCc1ccccc1)NC(=O)[C@H](Cc1ccccc1)NC(=O)[C@@H](S)Cc1ccccc1 | 14 | 40
CCCC[C@H](NC(=O)[C@@H](S)Cc1ccccc1)C(=O)N[C@@H](Cc1ccc(O)cc1)C(=O)O | 4 | 2.8
O=C(O)[C@H](Cc1ccc(O)cc1)NC(=O)[C@H](Cc1ccccc1)NC(=O)[C@@H](S)Cc1ccccc1 | 5.6 | 2.9
O=C(NC1(C(=O)O)CCCC1)[C@H](Cc1ccccc1)NC(=O)[C@@H](S)Cc1ccccc1 | 30 | 45
CC(C)[C@H](NC(=O)[C@@H](S)CCc1ccccc1)C(=O)N[C@@H](Cc1ccc(O)cc1)C(=O)O | 1.6 | 10
CC(OCc1ccccc1)[C@H](NC(=O)[C@@H](S)Cc1ccccc1)C(=O)N[C@@H](Cc1ccc(O)cc1)C(=O)O (stereo not given in full) | 34 | 100
C[C@H](NC(=O)[C@@H](S)Cc1ccccc1)C(=O)N1CCCCC1C(=O)O (stereo not given in full) | 1.6 | 9.5
O=C(O)[C@H](COCc1ccccc1)NC(=O)[C@H](Cc1ccccc1)NC(=O)[C@@H](S)Cc1ccccc1 | 12 | 50
CC(c1ccccc1)[C@H](S)C(=O)N[C@H](C(=O)N1CCCC[C@H]1C(=O)O)C(C)C (stereo not given in full) | 110 | 180
O=C(O)C1CCCN1C(=O)[C@H](Cc1ccccc1)NC(=O)[C@@H](S)Cc1ccccc1 (stereo not given in full) | 1.1 | 30
C[C@H](NC(=O)[C@@H](S)Cc1ccccc1)C(=O)N1CCC[C@H]1C(=O)O | 0.3 | 3.8
C[C@H](NC(=O)[C@@H](S)CCc1ccccc1)C(=O)N1CCCC1C(=O)O (stereo not given in full) | 0.35 | 20
CC(C)[C@H](NC(=O)[C@@H](S)Cc1ccccc1)C(=O)N1CC(O)CC1C(=O)O (stereo not given in full) | 100 | 63
C[C@H](NC(=O)[C@H](S)Cc1ccccc1)C(=O)N1CCC[C@H]1C(=O)O | 25 | 1.3
